Experimental data from publication PMC9060504 (Proceedings of the National Academy of Sciences of the …, 2022).

Columns and labels:
[1] = biological target: STIM1 and Orai1 (CRAC channel) (Homo sapiens, UniProt Q96D31); assay: Whole-cell patch-clamp CRAC current in HEK293 cells expressing STIM1 and Orai1; type: cell-based
Orai1 P245L = Orai1 P245L (Homo sapiens, UniProt Q96D31, P245L); assay: Current recording, constitutively open Orai1 P245L mutant; type: cell-based; settings: 10 μM
Method in brief: (§1)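 Whole-cell currents were recorded from cells expressing the Orai1 mutant or the chimera (the chimera with STIM1). Cells were superfused with extracellular solution containing 10 mM Ca2+, with or without 10 μM test compound or 10 μM La3+. During recording, cells were kept dark or illuminated at the indicated wavelengths. Time courses and I-V plots were collected.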

Orai1 [2] = biological target: T1, Orai1 (Homo sapiens, UniProt Q96D31); type: cell-based; settings: Orai1 alone, 100 μM, with or without 360 nm light
Target sequence in this assay (Q96D31 whole entry): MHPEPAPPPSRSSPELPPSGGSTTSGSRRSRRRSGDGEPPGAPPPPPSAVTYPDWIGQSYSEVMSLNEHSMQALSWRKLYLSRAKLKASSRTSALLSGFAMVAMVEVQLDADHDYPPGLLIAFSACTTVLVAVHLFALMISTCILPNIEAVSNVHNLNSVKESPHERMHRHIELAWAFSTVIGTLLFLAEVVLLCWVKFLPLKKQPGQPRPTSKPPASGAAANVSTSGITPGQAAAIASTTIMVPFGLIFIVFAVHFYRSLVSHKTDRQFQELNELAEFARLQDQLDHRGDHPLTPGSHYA

TRPC6 = TRPC6 (Homo sapiens, UniProt Q9Y210); assay: Ca2+ imaging of TRPC6-mediated Ca2+ influx in STIM DKO cells; type: cell-based; settings: 100 μM
Method in brief: (§2)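 Cells were loaded with 5 μM Cal-590 in Ringer's solution for 60 min, excited at 560 nm, and imaged every 3 or 10 s. Each experiment recorded 10 to 97 cells, and their responses were averaged. The Ca2+ change after activating each transport mechanism with 100 μM test compound present was normalized to the change in DMSO-treated control cells.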

Orai3 [3] = biological target: T2, Orai3 (Homo sapiens, UniProt Q9BRQ5); assay: Ca2+ imaging of SOCE, Orai TKO HEK293 cells expressing STIM1 and Orai3; type: cell-based; settings: 100 μM, dark
[4] = tested on: NFAT transcription in Jurkat NFAT-P/Luciferase (JNL) cells; assay: NFAT-dependent luciferase assay in JNL cells; type: cell-based, human; settings: 100 μM
Orai1 V102A = Orai1 V102A (Homo sapiens, UniProt Q96D31, V102A); assay: Current recording, constitutively open Orai1 V102A mutant; type: cell-based; settings: 10 μM
Method in brief: as §1

[5] = biological target: T3, STIM1 together with Orai3 (Homo sapiens, UniProt Q9BRQ5); assay: Whole-cell patch-clamp CRAC current in cells coexpressing STIM1 and Orai3; type: cell-based
STIM1 = STIM1 (Homo sapiens, UniProt Q13586); assay: TIRFM of STIM1 clustering at ER–PM junctions; type: cell-based; settings: 100 μM, after ER Ca2+ depletion with TG
Method in brief: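 TIRFM used a 100× (N.A. 1.49) objective. STIM1-mCherry cells were held in zero-Ca2+ solution with 400 nM thapsigargin for 10 min, then received 100 μM test compound and were imaged before and 20 min after. Orai1-EGFP/STIM1-mCherry cells were preincubated with 100 μM compound in zero Ca2+ and imaged before and 10 min after adding 400 nM thapsigargin.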

[6] = tested on: EMT6-GFP murine breast cancer cells; assay: Pulmonary metastatic assay; type: in vivo, mouse
Method in brief: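 EMT6-GFP cells were treated for 1 h with 1% DMSO or 200 µM test compound, with or without 10 s of 365 nm light (16 mW/cm²) at 0, 30 and 60 min. They were then washed and injected into the tail vein of 8-wk BALB/c mice (5 × 10⁴ cells). After 20 min, lungs were perfused, agarose-inflated and cut into 1–2 mm slices. Slices were cultured 7 d at 37 °C, and GFP⁺ colonies counted (3 slices/mouse, 5 mice/group). GFP⁺ cell percentage was then measured by flow cytometry.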

Orai2 = Orai2 (Homo sapiens, UniProt Q96SN7); assay: Ca2+ imaging of SOCE, Orai TKO HEK293 cells expressing STIM1 and Orai2; type: cell-based; settings: 100 μM, dark
[7] = Photostability under repeated illumination; type: physicochemical; settings: eight cycles 365/520 nm, 1% DMSO in PBS
Method in brief: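 Test compound at 26 μM in 1% DMSO/PBS was exposed to eight cycles of alternating 5-min 365 nm and 520 nm LED illumination. Absorbance at 329 nm was recorded throughout.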

[8] = tested on: O3N–O1C chimeric Orai channel; assay: Current recording, STIM1 with chimeric O3N–O1C channel; type: cell-based; settings: 10 μM
Method in brief: as §1

NCX1 = NCX1 (Homo sapiens, UniProt P32418); assay: Ca2+ imaging of reverse Na+/Ca2+ exchange in cells overexpressing NCX1; type: cell-based
Method in brief: as §2

[9] = tested on: O1N–O3C chimeric Orai channel; assay: Current recording, STIM1 with chimeric O1N–O3C channel; type: cell-based; settings: 10 μM
Method in brief: as §1

Orai3 [10] = biological target: T2, Orai3; assay: Current recording, HEK293 cells expressing Orai3 alone; type: cell-based; settings: 100 μM, with or without 360 nm light
[11] = tested on: capsaicin-induced nocifensive behavior; assay: Capsaicin-induced forelimb eye wiping test; type: in vivo, mouse
Method in brief: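 Male C57BL/6JOLAHSD mice (3–4 wk, 5–6 per group) were handled for 2 d and habituated to the cage for 10 min. A 10-μL drop went to the right eye: vehicle (0.1% ethanol in SES), 1 μM capsaicin, 100 μM test compound, or capsaicin plus compound. Forelimb wipes were counted for 5 min, starting 5 min after dosing. Where used, 365 nm light (16 mW/cm², 3 cm, 60 s) was given and counting began 5 min later. Light alone was also tested.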

InsP3R = assay: Ca2+ imaging of IP3-mediated ER Ca2+ release in STIM DKO cells; type: cell-based; settings: 100 μM
Method in brief: as §2

TRPV1 = TRPV1 (Homo sapiens, UniProt Q8NER1); assay: Ca2+ imaging of TRPV1-mediated Ca2+ influx in STIM DKO cells; type: cell-based; settings: 100 μM
Method in brief: as §2

Orai1 [12] = biological target: T1, Orai1; assay: Ca2+ imaging of SOCE, Orai TKO HEK293 cells expressing STIM1 and Orai1; type: cell-based; settings: 100 μM, dark
Target sequence in this assay (Q96D31 whole entry): as above
Target sequence in this assay (Q13586 23-685 partner): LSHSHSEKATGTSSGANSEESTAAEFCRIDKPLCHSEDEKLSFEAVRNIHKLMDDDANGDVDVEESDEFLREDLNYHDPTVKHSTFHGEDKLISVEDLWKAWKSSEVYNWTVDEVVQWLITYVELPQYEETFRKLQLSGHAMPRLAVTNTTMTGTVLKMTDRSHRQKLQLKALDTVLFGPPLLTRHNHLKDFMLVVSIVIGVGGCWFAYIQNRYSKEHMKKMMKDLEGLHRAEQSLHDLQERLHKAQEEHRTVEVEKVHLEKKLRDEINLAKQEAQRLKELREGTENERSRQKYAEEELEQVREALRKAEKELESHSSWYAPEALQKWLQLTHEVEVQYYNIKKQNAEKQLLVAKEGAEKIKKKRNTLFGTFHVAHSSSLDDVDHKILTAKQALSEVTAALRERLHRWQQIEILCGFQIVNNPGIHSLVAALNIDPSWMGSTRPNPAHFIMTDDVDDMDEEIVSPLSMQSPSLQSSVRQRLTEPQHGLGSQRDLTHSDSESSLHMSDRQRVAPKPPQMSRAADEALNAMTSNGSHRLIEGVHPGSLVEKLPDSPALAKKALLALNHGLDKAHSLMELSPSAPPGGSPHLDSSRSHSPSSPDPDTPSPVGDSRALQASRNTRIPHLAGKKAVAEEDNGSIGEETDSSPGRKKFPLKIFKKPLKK

TRPC3 = TRPC3 (Homo sapiens, UniProt Q13507); assay: Ca2+ imaging of TRPC3-mediated Ca2+ influx in STIM DKO cells; type: cell-based; settings: 100 μM
Method in brief: as §2

[13] = Trans:cis isomer ratio by 1H NMR; type: physicochemical
[14] = biological target: STIM1 together with Orai2 (Homo sapiens, UniProt Q96SN7); assay: Whole-cell patch-clamp CRAC current in cells coexpressing STIM1 and Orai2; type: cell-based
SOCE in HEK293 cells = assay: Ca2+ imaging of SOCE in HEK293 cells; type: cell-based; settings: 100 μM, 1 mM Ca2+, TG
SOCE in TG neurons = assay: Ca2+ imaging of SOCE in cultured trigeminal ganglion neurons; type: cell-based, mouse; settings: 100 μM
Method in brief: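 Mouse trigeminal ganglion neurons were acutely dissociated, cultured and loaded with Cal-590. They were held for 10 min in Ca2+-free solution with 1 μM thapsigargin, with or without 100 μM test compound. SOCE was then induced by superfusion with 0.5 mM Ca2+, without or with 360 nm illumination. Fluorescence time courses came from n = 71 to 179 cells per group.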

[15] = biological target: T3, STIM1 together with Orai3; settings: cited from earlier work
[16] = cells treated with 200 μM, no illumination

Chain of STIM1 and Orai1 (CRAC channel) (Q96D31 whole entry): as the sequence (Q96D31 whole entry) above
Chain of STIM1 and Orai1 (CRAC channel) (Q13586 23-685 partner): as the sequence (Q13586 23-685 partner) above
Chain of TRPV1 (Q8NER1 whole entry, species assumed): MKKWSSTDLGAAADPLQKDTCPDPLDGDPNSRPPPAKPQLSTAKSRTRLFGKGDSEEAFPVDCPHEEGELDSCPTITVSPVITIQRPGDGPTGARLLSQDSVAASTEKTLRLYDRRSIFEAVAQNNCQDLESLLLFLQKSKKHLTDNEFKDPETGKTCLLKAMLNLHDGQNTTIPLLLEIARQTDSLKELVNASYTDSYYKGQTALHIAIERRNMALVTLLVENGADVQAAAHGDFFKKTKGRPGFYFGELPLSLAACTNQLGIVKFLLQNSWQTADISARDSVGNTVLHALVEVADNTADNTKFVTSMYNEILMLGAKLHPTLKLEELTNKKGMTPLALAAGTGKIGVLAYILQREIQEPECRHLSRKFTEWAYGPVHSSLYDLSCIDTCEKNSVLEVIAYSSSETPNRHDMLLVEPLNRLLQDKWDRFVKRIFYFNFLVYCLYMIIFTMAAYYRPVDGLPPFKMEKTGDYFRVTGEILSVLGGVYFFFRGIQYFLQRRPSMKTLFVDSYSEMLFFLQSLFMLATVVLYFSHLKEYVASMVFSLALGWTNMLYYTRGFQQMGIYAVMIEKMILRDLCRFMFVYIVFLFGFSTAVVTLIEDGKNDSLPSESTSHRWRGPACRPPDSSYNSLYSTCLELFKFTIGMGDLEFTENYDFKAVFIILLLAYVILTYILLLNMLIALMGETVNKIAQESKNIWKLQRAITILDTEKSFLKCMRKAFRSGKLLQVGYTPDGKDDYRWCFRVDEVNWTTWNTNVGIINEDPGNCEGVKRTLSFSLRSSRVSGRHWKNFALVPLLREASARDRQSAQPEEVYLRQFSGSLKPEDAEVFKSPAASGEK
Chain of STIM1 (Q13586 23-685, species assumed): as the sequence (Q13586 23-685 partner) above
Chain of TRPC3 (Q13507 whole entry, species assumed): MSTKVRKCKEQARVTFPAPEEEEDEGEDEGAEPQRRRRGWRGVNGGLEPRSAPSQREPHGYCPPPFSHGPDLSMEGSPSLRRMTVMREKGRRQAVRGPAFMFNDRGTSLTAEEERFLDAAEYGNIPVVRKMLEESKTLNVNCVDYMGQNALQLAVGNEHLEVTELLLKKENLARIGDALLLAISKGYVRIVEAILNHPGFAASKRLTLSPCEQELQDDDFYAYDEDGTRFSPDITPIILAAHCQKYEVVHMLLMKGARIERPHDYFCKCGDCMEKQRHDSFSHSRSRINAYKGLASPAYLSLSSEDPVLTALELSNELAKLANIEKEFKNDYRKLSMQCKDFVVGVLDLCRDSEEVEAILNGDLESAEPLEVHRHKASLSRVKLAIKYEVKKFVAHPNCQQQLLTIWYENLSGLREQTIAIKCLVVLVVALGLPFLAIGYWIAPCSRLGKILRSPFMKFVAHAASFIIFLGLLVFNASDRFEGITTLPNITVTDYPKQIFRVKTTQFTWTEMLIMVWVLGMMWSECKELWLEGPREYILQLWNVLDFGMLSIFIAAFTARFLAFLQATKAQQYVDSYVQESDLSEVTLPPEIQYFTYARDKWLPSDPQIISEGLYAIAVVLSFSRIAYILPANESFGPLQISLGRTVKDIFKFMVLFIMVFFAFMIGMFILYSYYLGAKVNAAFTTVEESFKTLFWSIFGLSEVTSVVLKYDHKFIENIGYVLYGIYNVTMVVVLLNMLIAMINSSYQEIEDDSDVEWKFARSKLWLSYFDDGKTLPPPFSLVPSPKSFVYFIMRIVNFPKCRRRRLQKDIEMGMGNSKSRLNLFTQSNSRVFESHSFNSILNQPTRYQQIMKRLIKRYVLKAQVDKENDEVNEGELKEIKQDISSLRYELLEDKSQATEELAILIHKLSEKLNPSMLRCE
Chain of STIM1 together with Orai2 (Q96SN7 whole entry): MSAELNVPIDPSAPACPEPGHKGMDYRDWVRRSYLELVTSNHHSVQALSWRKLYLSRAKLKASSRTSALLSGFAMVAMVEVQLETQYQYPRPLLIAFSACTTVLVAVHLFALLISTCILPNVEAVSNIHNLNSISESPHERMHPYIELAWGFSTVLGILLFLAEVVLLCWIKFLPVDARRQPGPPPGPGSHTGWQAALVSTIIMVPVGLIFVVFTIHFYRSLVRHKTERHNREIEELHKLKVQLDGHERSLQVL
Chain of Orai2 (Q96SN7 whole entry): as above
Chain of TRPC6 (Q9Y210 whole entry, species assumed): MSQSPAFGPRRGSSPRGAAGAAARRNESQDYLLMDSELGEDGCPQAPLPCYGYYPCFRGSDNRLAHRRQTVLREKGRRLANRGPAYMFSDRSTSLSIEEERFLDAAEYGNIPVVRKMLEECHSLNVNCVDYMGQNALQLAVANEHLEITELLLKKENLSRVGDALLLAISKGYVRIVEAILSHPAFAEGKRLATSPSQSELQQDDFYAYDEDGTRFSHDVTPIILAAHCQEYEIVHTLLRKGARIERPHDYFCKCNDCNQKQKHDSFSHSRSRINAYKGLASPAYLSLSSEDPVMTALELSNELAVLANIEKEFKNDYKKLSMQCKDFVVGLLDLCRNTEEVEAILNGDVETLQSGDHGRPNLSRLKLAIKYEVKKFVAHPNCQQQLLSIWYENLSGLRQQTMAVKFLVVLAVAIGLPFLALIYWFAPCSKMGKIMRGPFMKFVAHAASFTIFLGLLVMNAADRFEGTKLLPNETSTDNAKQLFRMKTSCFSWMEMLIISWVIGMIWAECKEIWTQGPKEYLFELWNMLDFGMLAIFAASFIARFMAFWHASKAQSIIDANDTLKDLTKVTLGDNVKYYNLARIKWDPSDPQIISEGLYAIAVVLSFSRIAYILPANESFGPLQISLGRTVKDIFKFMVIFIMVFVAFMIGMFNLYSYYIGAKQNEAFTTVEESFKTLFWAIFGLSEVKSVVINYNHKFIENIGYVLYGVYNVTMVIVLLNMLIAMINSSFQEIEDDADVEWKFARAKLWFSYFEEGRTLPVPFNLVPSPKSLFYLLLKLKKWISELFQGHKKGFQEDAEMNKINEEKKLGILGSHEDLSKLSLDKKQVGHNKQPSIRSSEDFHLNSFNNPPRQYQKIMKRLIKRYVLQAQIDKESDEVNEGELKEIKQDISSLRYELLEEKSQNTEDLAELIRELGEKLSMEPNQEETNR
Chain of Orai1 V102A (Q96D31 whole entry V102A): as the sequence (Q96D31 whole entry) above, with V102A counted along it
Chain of Orai1 P245L (Q96D31 whole entry P245L, the tested form may be a part): as the sequence (Q96D31 whole entry) above, with P245L counted along it

With OB(O)c1ccc(/N=N/c2ccccc2)cc1 [LOCI-1] the “Control of channel activity when infused into the cytosol via the patch pipette” value ([1]; 0.5 mM in pipette solution) was “failed to do so”, the Ki ([1]; Ki, dose-inhibition analysis, HEK293 STIM1+Orai1, LOCI-1 n = 3, LOCI-2 n = 4) was 5.5 ± 0.26 µM and the “Restoration of inhibited current by 360 nm light” value ([1]; LOCI-1 10 μM, LOCI-2 10 μM, 2-APB 100 μM) was “fully restored”. For the same molecule, the “Effect on Orai1 P245L current” value (Orai1 P245L) was “strongly inhibited”, the “Current change on application” value (Orai1 [2]) was “did not induce a notable current change” and the “Effect on TRPC6-mediated Ca2+ influx” value (TRPC6) was “did not affect”. For the same molecule, the “Effect on SOCE mediated by Orai3” value (Orai3 [3]) was “not”, the “Inhibition of NFAT transcription” value ([4]; 16 h, in the dark) was “more than 80%” and the “NFAT transcription after 365 nm light” value ([4]; two pulses of 365 nm light) was “fully restore transcription to control levels”. For the same molecule, the “Effect on Orai1 V102A current” value (Orai1 V102A) was “negligible effect”, the Ki [5] was 131 ± 24 µM and the inhibition at 100 µM ([5]; read-out: Average inhibition of Orai3 activity) was ~35%. For the same molecule, the “Effect on clustering of STIM1 in puncta at ER–PM junctions” value (STIM1) was “did not affect”, the “GFP-positive cancer cells in lung tissue” value ([6]; cells treated with 200 μM and 365 nm illumination) was ~1.3% and the “GFP-positive cancer cells in lung tissue” value [6, 16] was ~0.65%. For the same molecule, the “Number of metastatic colonies vs DMSO” value [6, 16] was “significantly fewer metastatic colonies”, the “Effect on SOCE mediated by Orai2” value (Orai2) was “strongly inhibits” and the “Photofatigue on repeated illumination” value [7] was “without significant photofatigue”. The “Effect on O3N–O1C channel current” value [8] was “small and inconsistent effect”, the “Effect on sodium–calcium exchange activity” value (NCX1) was “did not inhibit” and the “Effect on O1N–O3C channel current” value [9] was “strongly inhibited”. The “Current change on application” value (Orai3 [10]) was “did not induce a notable current change”, the “Eye wiping response, applied alone” value ([11]; 100 μM alone, topical to eye) was “neither LOCI-1 nor 365 nm light elicits an appreciable nocifensive behavior” and the “Inhibitory effect on eye wiping after a pulse of 365 nm light” value ([11]; 100 μM with 1 μM capsaicin, 365 nm 60 s) was “fully reversed”. For the same molecule, the “Eye wiping response, cotreatment with capsaicin” value ([11]; 100 μM with 1 μM capsaicin, topical to eye, vs capsaicin alone) was “significantly lower responses”, the “Effect on IP3-mediated Ca2+ release” value (InsP3R) was “did not affect” and the “Effect on TRPV1-mediated Ca2+ influx” value (TRPV1) was “did not affect”. For the same molecule, the “TRPV1 activity in presence of cis or trans conformations” value (TRPV1; HEK293 STIM DKO cells expressing TRPV1) was “unchanged”, the “Effect on SOCE mediated by Orai1” value (Orai1 [12]) was “strongly inhibits” and the “Effect on TRPC3-mediated Ca2+ influx” value (TRPC3) was “did not affect”. For the same molecule, the “Trans isomer content, dark-adapted” value [13] was 94%, the Ki [14] was 15.5 ± 1.8 µM and the “Effect on SOCE” value (SOCE in HEK293 cells) was “inhibited”. For the same molecule, the “Effect on SOCE in TG neurons” value (SOCE in TG neurons) was “inhibited”.

For O=C(Nc1ccn(Cc2ccc(O)cc2C(F)(F)F)n1)c1c(F)cccc1F [GSK7975A], the “Sensitivity of Orai3 current” value [15] is given as “sensitive”.

For O=C(Nc1ccn(Cc2ccccc2Oc2ccccc2)n1)c1c(F)cccc1F [GSK5503A], the “Sensitivity of Orai3 current” value [15] is listed as “sensitive”.
